Values after ≈ are worked out from the molar mass of the structure shown.
Columns and labels:
Candida albicans [1] = assay: Antifungal activity against Candida albicans after 48 hrs by M27-A3 CLSI method; type: functional
Outline: (§1)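 Broth microdilution in RPMI 1640, two-fold serial dilutions, final test range 0.125–64 µg mL-1 (fluconazole reference 0.0078–128 µg mL-1). Inoculum 1.0×10^3–1.5×10^3 cells mL-1 from yeasts grown 24 h at 35 °C on Sabouraud dextrose agar. Incubation 35 °C, read at 48 h. MIC = lowest concentration giving >50% turbidity decrease versus growth control. Run three times in triplicate. C. parapsilosis ATCC22019 served as QC.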

Candida albicans [2] = assay: Antifungal activity against Candida albicans ATCC 24433 after 48 hrs by M27-A3 CLSI method; type: functional; outline: as §1
Candida albicans [3] = assay: Antifungal activity against Candida albicans ATCC 3153 after 48 hrs by M27-A3 CLSI method; type: functional; settings: ATCC 3153, 48 h; outline: as §1
Candida albicans [4] = assay: Antifungal activity against Candida albicans ATCC 10231 after 48 hrs by M27-A3 CLSI method; type: functional; settings: ATCC 10231, 48 h; outline: as §1
Candida albicans [5] = assay: Antifungal activity against Candida albicans ATCC 76615 after 48 hrs by M27-A3 CLSI method; type: functional; settings: ATCC 76615, 48 h; outline: as §1
Candida = assay: Antifungal activity against Candida sp. after 48 hrs by M27-A3 CLSI method; type: functional; outline: as §1
Candida parapsilosis [6] = assay: Antifungal activity against Candida parapsilosis after 48 hrs by M27-A3 CLSI method; type: functional; settings: Lodderomyces parapsilosis; outline: as §1
Candida parapsilosis [7] = assay: Antifungal activity against Candida parapsilosis ATCC 22019 after 48 hrs by M27-A3 CLSI method; type: functional; settings: Lodderomyces parapsilosis, ATCC 22019, 48 h; outline: as §1
Candida parapsilosis [8] = assay: Antifungal activity against Candida parapsilosis DSM 11224 after 48 hrs by M27-A3 CLSI method; type: functional; outline: as §1
Candida tropicalis [9] = assay: Antifungal activity against Candida tropicalis after 48 hrs by M27-A3 CLSI method; type: functional; outline: as §1
Candida tropicalis [10] = assay: Antifungal activity against Candida tropicalis PMC 0910 after 48 hrs by M27-A3 CLSI method; type: functional; settings: PMC 0910, 48 h; outline: as §1
Candida tropicalis [11] = assay: Antifungal activity against Candida tropicalis DSM 11953 after 48 hrs by M27-A3 CLSI method; type: functional; settings: DSM 11953, 48 h; outline: as §1
Pichia kudriavzevii [12] = assay: Antifungal activity against Candida krusei after 48 hrs by M27-A3 CLSI method; type: functional; outline: as §1
Pichia kudriavzevii [13] = assay: Antifungal activity against Candida krusei DSM 6128 after 48 hrs by M27-A3 CLSI method; type: functional; settings: DSM 6128, 48 h; outline: as §1
Nakaseomyces glabratus [14] = assay: Antifungal activity against Candida glabrata after 48 hrs by M27-A3 CLSI method; type: functional; outline: as §1
Nakaseomyces glabratus [15] = assay: Antifungal activity against Candida glabrata PMC 0805 after 48 hrs by M27-A3 CLSI method; type: functional; settings: PMC 0805, 48 h; outline: as §1
[16] = Cytotoxicity against human U937 cells after 48 hrs by MTT assay; type: cell-based, U-937
Outline: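 U937 human monocytic cells, 2×10^4 per well, in phenol-red-free RPMI 1640 with 10% FBS, L-glutamine, penicillin and streptomycin. Exposed 48 h at 37 °C, 5% CO2, to compounds dissolved in DMSO at final 8–128 µg mL-1, at least five concentrations, each in three replicates. MTT added for 3–4 h, crystals dissolved, OD read at 570 nm. CC50 taken against DMSO-only control. Means ± SD from three independent experiments.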

[17] = Selectivity index, ratio of CC50 for human U937 cells to MIC for Candida Sp.; type: functional, U-937
Outline: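 SI = CC50 from the 48 h U937 MTT assay divided by the mean MIC across all Candida species. That MIC comes from CLSI M27-A3 broth microdilution in RPMI 1640, 35 °C, read at 48 h.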

Pichia kudriavzevii [18] = assay: Antifungal activity against Candida krusei PMC 0613 after 48 hrs by M27-A3 CLSI method; type: functional; outline: as §1
Pichia kudriavzevii [19] = assay: Ratio MIC for fluconazole to compound for Candida krusei after 48 hrs by M27-A3 CLSI method; type: functional
Pichia kudriavzevii [20] = assay: Ratio MIC for fluconazole to compound for Candida krusei PMC 0613 after 48 hrs by M27-A3 CLSI method; type: functional
Candida tropicalis [21] = assay: Antifungal activity against Candida tropicalis DSM11953 after 48 hrs by M27-A3 CLSI method
Pichia kudriavzevii [22] = assay: Ratio MIC for fluconazole to compound for Candida krusei PMC0613 after 48 hrs by M27-A3 CLSI method

For `O=C(OC(Cn1ccnc1)c1ccc(Cl)cc1)c1ccc(-c2ccccc2)cc1` (racemic), which MIC (Candida albicans [1]) is on record?
Its MIC is 1.7 µg/mL (≈ 4.22 µM).

And the MIC50 (Candida albicans [1])?
Its MIC50 is 1 µg/mL (≈ 2.48 µM).

And the MIC90 (Candida albicans [1])?
Its MIC90 is 4 µg/mL (≈ 9.93 µM).

What about the MIC (Candida albicans [2]; Candida albicans, ATCC 24433, 48 h, read-out: MIC) of the same compound?
Its MIC is 0.25 µg/mL (≈ 0.621 µM).

And the MIC (Candida albicans [3])?
The MIC was 0.125 µg/mL (≈ 0.31 µM).

And the MIC (Candida albicans [4])?
Its MIC is 1 µg/mL (≈ 2.48 µM).

And the MIC (Candida albicans [5])?
Its MIC is 4 µg/mL (≈ 9.93 µM).

And the MIC (Candida)?
The MIC was 1.9 µg/mL (≈ 4.72 µM).

And the MIC50 (Candida)?
Its MIC50 is 1 µg/mL (≈ 2.48 µM).

And the MIC90 (Candida)?
The MIC90 was 4 µg/mL (≈ 9.93 µM).

What about the MIC (Candida parapsilosis [6]) of the same compound?
The MIC was 1.05 µg/mL (≈ 2.61 µM).

What about the MIC (Candida parapsilosis [7]) of the same compound?
Its MIC is 1 µg/mL (≈ 2.48 µM).

And the MIC (Candida parapsilosis [8]; Lodderomyces parapsilosis, DSM 11224, 48 h, read-out: MIC)?
The MIC was 0.25 µg/mL (≈ 0.621 µM).

And the MIC (Candida tropicalis [9])?
The MIC was 0.89 µg/mL (≈ 2.21 µM).

What about the MIC (Candida tropicalis [10]) of the same compound?
Its MIC is 1 µg/mL (≈ 2.48 µM).

And the MIC (Candida tropicalis [11])?
Its MIC is 0.125 µg/mL (≈ 0.31 µM).

And the MIC (Pichia kudriavzevii [12])?
Its MIC is 3.7 µg/mL (≈ 9.18 µM).

And the MIC (Pichia kudriavzevii [13])?
Its MIC is 4 µg/mL (≈ 9.93 µM).

What about the MIC (Nakaseomyces glabratus [14]) of the same compound?
The MIC was 1 µg/mL (≈ 2.48 µM).

And the MIC (Nakaseomyces glabratus [15])?
The MIC was 1 µg/mL (≈ 2.48 µM).

What about the CC50 at 48 h [16] of the same compound?
Its CC50 at 48 h is 88.3 µg/mL (≈ 219 µM).

And the “Selectivity Index” value [17]?
Its value is 49.1.

What about the MIC (Pichia kudriavzevii [18]; Pichia kudriavzevii, PMC 0613, 48 h, read-out: MIC) of the same compound?
Its MIC is 1 µg/mL (≈ 2.48 µM).

What about the Ratio (Pichia kudriavzevii [19]) of the same compound?
The Ratio was 7.

With `O=C(OC(Cn1ccnc1)c1ccccc1)c1ccc(-c2ccccc2)cc1` (single isomer, unassigned; (-)) as the compound, how does the MIC (Candida albicans [2]) read?
The MIC was 0.15 µg/mL (≈ 0.407 µM).

And the MIC (Candida parapsilosis [8])?
The MIC was 0.125 µg/mL (≈ 0.339 µM).

And the MIC (Pichia kudriavzevii [18])?
The MIC was 0.37 µg/mL (≈ 1 µM).

And the Ratio (Pichia kudriavzevii [20])?
The Ratio was 30.

And the Ratio (Pichia kudriavzevii [19])?
The Ratio was 30.

What about the MIC (Candida tropicalis [21]) of the same compound?
The MIC was 0.15 µg/mL (≈ 0.407 µM).

And the Ratio (Pichia kudriavzevii [22])?
Its Ratio is 30.

What does the source list for `O=C(OC(Cn1ccnc1)c1ccc(F)cc1)c1ccc(-c2ccccc2)cc1` (racemic)?
MIC (Candida albicans [1]): 4.4 µg/mL (≈ 11.4 µM); MIC50 (Candida albicans [1]): 4 µg/mL (≈ 10.4 µM); MIC90 (Candida albicans [1]): 8 µg/mL (≈ 20.7 µM); MIC (Candida albicans [2]): 1.5 µg/mL (≈ 3.88 µM); MIC (Candida albicans [3]): 0.25 µg/mL (≈ 0.647 µM); MIC (Candida albicans [4]): 8 µg/mL (≈ 20.7 µM); MIC (Candida albicans [5]): 4 µg/mL (≈ 10.4 µM); MIC (Candida): 2.5 µg/mL (≈ 6.47 µM); MIC50 (Candida): 1 µg/mL (≈ 2.59 µM); MIC90 (Candida): 8 µg/mL (≈ 20.7 µM); MIC (Candida parapsilosis [6]): 1.3 µg/mL (≈ 3.36 µM); MIC (Candida parapsilosis [7]): 2 µg/mL (≈ 5.18 µM); MIC (Candida parapsilosis [8]): 0.42 µg/mL (≈ 1.09 µM); MIC (Candida tropicalis [9]): 4.08 µg/mL (≈ 10.6 µM); MIC (Candida tropicalis [11]): 1 µg/mL (≈ 2.59 µM); MIC (Pichia kudriavzevii [12]): 2.25 µg/mL (≈ 5.82 µM); MIC (Pichia kudriavzevii [13]): 4 µg/mL (≈ 10.4 µM); MIC (Nakaseomyces glabratus [14]): 1 µg/mL (≈ 2.59 µM); MIC (Nakaseomyces glabratus [15]): 1 µg/mL (≈ 2.59 µM); CC50 at 48 h [16]: 41.5 µg/mL (≈ 107 µM); Selectivity Index [17]: 12; MIC (Pichia kudriavzevii [18]): 0.83 µg/mL (≈ 2.15 µM); Ratio (Pichia kudriavzevii [19]): 11; MIC (Candida tropicalis [21]): 2.17 µg/mL (≈ 5.62 µM)

Which MIC (Candida albicans [2]) does the source give for `O=C(OC(Cn1ccnc1)c1ccc(F)cc1)c1ccc(-c2ccccc2)cc1` (single isomer, unassigned; (-)) here?
Its MIC is 0.125 µg/mL (≈ 0.323 µM).

What about the MIC (Candida parapsilosis [8]) of the same compound?
Its MIC is 0.08 µg/mL (≈ 0.207 µM).

What about the MIC (Pichia kudriavzevii [18]) of the same compound?
The MIC was 0.125 µg/mL (≈ 0.323 µM).

And the Ratio (Pichia kudriavzevii [20])?
Its Ratio is 90.

What about the Ratio (Pichia kudriavzevii [19]) of the same compound?
Its Ratio is 90.

And the MIC (Candida tropicalis [21])?
The MIC was 0.27 µg/mL (≈ 0.699 µM).

What about the Ratio (Pichia kudriavzevii [22]) of the same compound?
Its Ratio is 90.

Which MIC (Candida albicans [1]) does the source give for `O=C(OC(Cn1ccnc1)c1ccccc1)c1ccc(-c2ccccc2)cc1` (racemic) here?
Its MIC is 3.7 µg/mL (≈ 10 µM).

What about the MIC50 (Candida albicans [1]) of the same compound?
The MIC50 was 1 µg/mL (≈ 2.71 µM).

And the MIC90 (Candida albicans [1])?
The MIC90 was 8 µg/mL (≈ 21.7 µM).

What about the MIC (Candida albicans [2]) of the same compound?
The MIC was 0.37 µg/mL (≈ 1 µM).

What about the MIC (Candida albicans [3]) of the same compound?
Its MIC is 0.25 µg/mL (≈ 0.679 µM).

And the MIC (Candida albicans [4])?
The MIC was 1 µg/mL (≈ 2.71 µM).

What about the MIC (Candida albicans [5]) of the same compound?
Its MIC is 4 µg/mL (≈ 10.9 µM).

What about the MIC (Candida) of the same compound?
The MIC was 2.1 µg/mL (≈ 5.7 µM).

What about the MIC50 (Candida) of the same compound?
The MIC50 was 0.5 µg/mL (≈ 1.36 µM).

And the MIC90 (Candida)?
Its MIC90 is 4 µg/mL (≈ 10.9 µM).

And the MIC (Candida parapsilosis [6])?
Its MIC is 0.7 µg/mL (≈ 1.9 µM).

And the MIC (Candida parapsilosis [7])?
The MIC was 2 µg/mL (≈ 5.43 µM).

What about the MIC (Candida parapsilosis [8]) of the same compound?
The MIC was 0.33 µg/mL (≈ 0.896 µM).

And the MIC (Candida tropicalis [9])?
The MIC was 0.5 µg/mL (≈ 1.36 µM).

What about the MIC (Candida tropicalis [11]) of the same compound?
The MIC was 0.25 µg/mL (≈ 0.679 µM).

What about the MIC (Pichia kudriavzevii [12]) of the same compound?
Its MIC is 4.7 µg/mL (≈ 12.8 µM).

What about the MIC (Pichia kudriavzevii [13]) of the same compound?
Its MIC is 2 µg/mL (≈ 5.43 µM).

What about the MIC (Nakaseomyces glabratus [14]) of the same compound?
Its MIC is 4 µg/mL (≈ 10.9 µM).

And the MIC (Nakaseomyces glabratus [15])?
The MIC was 4 µg/mL (≈ 10.9 µM).

And the CC50 at 48 h [16]?
The CC50 at 48 h was greater than 128 µg/mL.

What about the “Selectivity Index” value [17] of the same compound?
The value was greater than 44.1.

And the MIC (Pichia kudriavzevii [18])?
Its MIC is 0.67 µg/mL (≈ 1.82 µM).

And the Ratio (Pichia kudriavzevii [19])?
The Ratio was 5.

And the MIC (Candida tropicalis [21])?
Its MIC is 0.58 µg/mL (≈ 1.57 µM).

— ChEMBL document CHEMBL1944618, “Synthesis and antifungal activity of a new series of 2-(1H-imidazol-1-yl)-1-phenylethanol derivatives” (Eur J Med Chem, 2012)
